Measured values gathered from unrelated publications.
Protocols differ between the studies behind these lines.
MMP2: 72 kDa type IV collagenase (MMP2, Homo sapiens, UniProt P08253)
SETD7: Histone-lysine N-methyltransferase SETD7 (SETD7, Homo sapiens, UniProt Q8WTS6)

| SMILES | target | effect on | action | method | concentration | inhibition [%] |
| --- | --- | --- | --- | --- | --- | --- |
| CN(C)C(=O)COC(=O)Cc1ccc(OC(=O)c2ccc(NC(=N)N)cc2)cc1 | MMP2 | enzyme activity | inhibitor | – | 10 µM | 83 |
| Cn1cc(-c2cccc(N3CCc4c(sc5c4CC(C)(C)C5)C3=O)c2CO)cc(Nc2ccncn2)c1=O | G protein-coupled receptor kinase 5 (GRK5, Homo sapiens, UniProt P34947) | enzyme activity | inhibitor | – | 1 µM | -5 |
| Cc1ncc(C)n2nc(/C=C/c3nc(N4CCCC4)cc(N4CCOCC4)n3)nc12 | Prostacyclin receptor (PTGIR, Homo sapiens, UniProt P43119) | cell-free assay | – | – | 10 µM | 22 |
| CCOC(=O)c1ccc(OC(=O)CCCCCNC(=N)N)cc1 | Ubiquitin carboxyl-terminal hydrolase isozyme L1 (UCHL1, Homo sapiens, UniProt P09936) | enzyme activity | inhibitor | – | 10 µM | 5 |
| C[C@H](C(=O)N[C@H]1COc2ccccc2[C@@H]1S(C)(=O)=O)c1ccc(F)cc1 | Coagulation factor X (F10, Homo sapiens, UniProt P00742) | enzyme activity | inhibitor | – | 10 µM | -3 |
| Nc1c(S(=O)(=O)O)cc(Nc2ccc(Nc3nc(Cl)nc(Nc4cccc(S(=O)(=O)O)c4)n3)c(S(=O)(=O)O)c2)c2c1C(=O)c1ccccc1C2=O | SETD7 | cell-free assay | – | – | 10 µM | 93 |
| CC(C)C[C@H](NC(=O)[C@H](Cc1ccccc1)NC(=O)c1cnccn1)B(O)O | Lysosomal protective protein (CTSA, Homo sapiens, UniProt P10619) | cell-free assay | inhibitor | – | 33 µM | 32.4 |
| CCN(CC)CCCC[C@H](NC(=O)[C@H](CC(C)C)NC(=O)[C@H](C)NC(=O)[C@H](Cc1ccccc1)NC(=O)c1ccc(C(C)(C)C)cc1)C(=O)N[C@@H](CO)C(=O)OC | Galanin receptor type 2 (GALR2, Homo sapiens, UniProt O43603) | ligand displacement | – | radioligand | 10 µM | -21 |
| COc1ccc(S(=O)(=O)N(CC(=O)NO)CC(C)C)cc1 | MMP2 | enzyme activity | inhibitor | – | 10 nM | 24 |
| Cn1cc(-c2cc(F)cc(N3CCn4c(cc5c4CCCC5)C3=O)c2CO)cc(Nc2ccc(N3CCN(C4COC4)CC3)cn2)c1=O | G protein-coupled receptor kinase 6 (GRK6, Homo sapiens, UniProt P43250) | enzyme activity | inhibitor | – | 0.1 µM | 4 |
| N=C(N)c1ccc2cc(OC(=O)c3ccc(N=C(N)N)cc3)ccc2c1 | MMP2 | enzyme activity | inhibitor | – | 10 µM | 0 |
| C#Cc1n[nH]c2c(-c3cn([C@@H](C)c4ccccn4)c(=O)[nH]c3=O)cc(F)cc12 | Casein kinase I isoform gamma-1 (CSNK1G1, Homo sapiens, UniProt Q9HCP0) | enzyme activity | inhibitor | – | 0.1 µM | 2.6 |
| CC(C)=CCC[C@]1(C)C=Cc2c(O)c3c(c(CC=C(C)C)c2O1)O[C@]12C(=C[C@@H]4C[C@H]1C(C)(C)O[C@@]2(C/C=C(/C)C(=O)O)C4=O)C3=O | SETD7 | cell-free assay | – | – | 10 µM | -5 |
| O=C(Nc1cccnn1)N1CCN([C@@H]2CCOc3cc(C(F)(F)F)ccc32)CC1 | MMP2 | cell-free assay | – | – | 20 µM | 20 |
